How the values were obtained:
DU-145 = assay: In vitro cytotoxicity against human prostate DU-145 cells.; type: functional
[1] = molecular target: Epidermal growth factor receptor (Mus musculus, UniProt Q01279); assay: Inhibition of epidermal growth factor receptor phosphorylation in BaF3 mouse lymphoid cells.; type: cell-based
Procedure, shortened: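 BaF3/EGFR cells serum-starved 24 h, then about 10^7 cells/mL treated 2 h at 37 °C with inhibitor at 3-5 concentrations. Chilled 20 min, then given EGF 100 ng/mL for 7 min on ice. Lysates precipitated on concanavalin A beads, run on SDS/PAGE, and immunoblotted with antiphosphotyrosine using ECL detection.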

HCT-116 = assay: In vitro cytotoxicity against human colon HCT116 cell culture.; type: functional
HOP-62 = assay: In vitro cytotoxicity against human lung HOP-62 cells.; type: functional
MCF7 = assay: Inhibition of DNA synthesis in MCF-7 cells.; type: functional, cell-based; details: Homo sapiens
Procedure, shortened: (§1)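 Cells seeded at 10^5/well and grown 24 h at 37 °C, then given inhibitor in DMSO at 3-5 concentrations, 3-4 wells each, for 48 h. [3H]thymidine pulse for 2 h. TCA-precipitated label solubilized in perchloric acid and counted.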

MDA-MB-435 = assay: In vitro cytotoxicity against human breast MDA-MB-435 cells.; type: functional
MCF-10A = assay: Inhibition of DNA synthesis in MCF-10A cells.; type: functional, cell-based; details: Homo sapiens; procedure, shortened: as §1
OVCAR-3 = assay: In vitro cytotoxicity against human ovarian OVCAR-3 cells.; type: functional
SN12C = assay: In vitro cytotoxicity against human renal SN12C cells.; type: functional
[2] = molecular target: Tyrosine-protein kinase SYK (Homo sapiens, UniProt P43405); assay: In vitro inhibition of Syk protein tyrosine kinase; type: functional
Procedure, shortened: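 Full-length GST-Syk from baculovirus-infected Sf9 cell lysates, held on glutathione-agarose. Stopped with 10 mM EDTA, beads washed, read by scintillation counting. IC50 determined graphically against DMSO control.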

UACC-62 = assay: In vitro cytotoxicity against human melanoma UACC-62 cells.; type: functional
Cancer cell lines = assay: Mean graph mid point (MGM) for growth inhibition of all human cancer cell lines successfully tested; type: functional
Tubulin beta chain = Tubulin beta chain (Bos taurus, UniProt Q6B856); assay: Inhibition of bovine tubulin polymerization
Sequence of Tubulin beta chain (Q6B856 whole entry): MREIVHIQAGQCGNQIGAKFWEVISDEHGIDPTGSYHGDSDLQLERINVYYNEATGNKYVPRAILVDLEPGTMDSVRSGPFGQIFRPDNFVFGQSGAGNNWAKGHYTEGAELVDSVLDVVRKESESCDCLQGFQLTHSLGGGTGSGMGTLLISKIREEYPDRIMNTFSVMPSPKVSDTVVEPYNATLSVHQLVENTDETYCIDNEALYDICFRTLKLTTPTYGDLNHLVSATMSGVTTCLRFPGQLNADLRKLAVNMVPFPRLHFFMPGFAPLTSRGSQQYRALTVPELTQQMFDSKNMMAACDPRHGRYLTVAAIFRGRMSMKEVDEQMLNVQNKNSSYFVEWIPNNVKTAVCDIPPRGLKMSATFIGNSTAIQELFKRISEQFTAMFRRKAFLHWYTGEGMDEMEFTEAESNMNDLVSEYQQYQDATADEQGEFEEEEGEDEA
Procedure, shortened: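 Electrophoretically homogeneous bovine brain tubulin. Polymerization followed spectrophotometrically with a temperature jump from 2-4 °C to 30 °C.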

SF-539 = assay: In vitro cytotoxicity against human CNS SF-539 cells.; type: functional
CCRF-CEM = assay: Cytotoxic effect on human leukemia CCRF-CEM cells; type: functional

Sequence of Epidermal growth factor receptor (Q01279 whole entry): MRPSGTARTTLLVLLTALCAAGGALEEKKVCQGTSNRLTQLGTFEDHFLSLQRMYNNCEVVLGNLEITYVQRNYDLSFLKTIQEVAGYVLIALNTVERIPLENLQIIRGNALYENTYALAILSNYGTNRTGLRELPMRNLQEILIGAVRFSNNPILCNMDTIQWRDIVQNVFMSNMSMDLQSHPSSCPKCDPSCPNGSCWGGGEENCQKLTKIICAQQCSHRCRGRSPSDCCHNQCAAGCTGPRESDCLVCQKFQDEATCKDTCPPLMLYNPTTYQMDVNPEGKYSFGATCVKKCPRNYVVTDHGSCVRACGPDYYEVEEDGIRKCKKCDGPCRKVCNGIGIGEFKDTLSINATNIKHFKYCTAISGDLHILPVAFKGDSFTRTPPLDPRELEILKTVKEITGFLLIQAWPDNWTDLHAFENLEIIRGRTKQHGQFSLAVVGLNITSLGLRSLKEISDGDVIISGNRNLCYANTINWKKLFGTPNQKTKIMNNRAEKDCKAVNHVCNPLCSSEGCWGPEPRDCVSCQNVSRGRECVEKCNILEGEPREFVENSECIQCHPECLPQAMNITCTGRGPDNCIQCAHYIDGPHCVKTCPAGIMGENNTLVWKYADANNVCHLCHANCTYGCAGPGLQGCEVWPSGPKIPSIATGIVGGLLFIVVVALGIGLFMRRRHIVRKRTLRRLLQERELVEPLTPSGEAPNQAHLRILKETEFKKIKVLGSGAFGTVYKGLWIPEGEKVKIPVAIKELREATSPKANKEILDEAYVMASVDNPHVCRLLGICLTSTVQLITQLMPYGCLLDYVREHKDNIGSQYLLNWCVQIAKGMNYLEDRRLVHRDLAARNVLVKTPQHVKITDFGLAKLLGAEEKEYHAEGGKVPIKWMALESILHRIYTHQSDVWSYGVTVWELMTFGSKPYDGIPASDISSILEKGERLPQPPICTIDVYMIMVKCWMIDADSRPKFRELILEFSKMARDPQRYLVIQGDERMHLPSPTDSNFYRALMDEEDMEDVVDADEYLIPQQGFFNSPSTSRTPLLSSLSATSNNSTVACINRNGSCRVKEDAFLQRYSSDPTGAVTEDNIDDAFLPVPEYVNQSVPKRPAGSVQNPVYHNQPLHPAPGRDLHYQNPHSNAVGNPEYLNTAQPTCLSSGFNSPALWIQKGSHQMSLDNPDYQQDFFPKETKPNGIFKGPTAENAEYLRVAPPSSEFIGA

| Compound | GI50 (DU-145) [µM] | IC50 [1] [µM] | GI50 (HCT-116) [µM] | GI50 (HOP-62) [µM] | IC50 (MCF7) [µM] | GI50 (MDA-MB-435) [µM] | IC50 (MCF-10A) [µM] | GI50 (OVCAR-3) [µM] | GI50 (SN12C) [µM] | IC50 [2] [µM] | GI50 (UACC-62) [µM] | MGM (Cancer cell lines) [µM] | IC50 (Tubulin beta chain) [µM] | GI50 (SF-539) [µM] | GI50 (CCRF-CEM) [µM] |
| --- | --- | --- | --- | --- | --- | --- | --- | --- | --- | --- | --- | --- | --- | --- | --- |
| O=C(NCCc1ccc(O)cc1)c1cc(NCc2cc(O)ccc2O)ccc1O | 17 | 300 | 16 | 2.5 | 16 | 23 | 15 | 62 | 19 | 5 | 18 | 20.4 | 4.5 | 2.5 | – |
| O=C(NCCCc1ccccc1)c1cc(NCc2cc(O)ccc2O)ccc1O | 8.4 | 1 | 24 | 22 | 2 | 18 | 2 | 6.5 | 15 | 28 | 14 | 13.2 | 5 | 16 | 2.4 |
| O=C(NCCc1ccccc1)c1cc(NCc2cc(O)ccc2O)ccc1O | 16 | 10 | 18 | 20 | 9 | 19 | 11 | 7.7 | 18 | 5 | 14 | 14.8 | 3.6 | 17 | 2.7 |
| O=C(NCCc1ccccn1)c1cc(NCc2cc(O)ccc2O)ccc1O | 17 | 15 | 17 | 20 | 11 | 13 | 7 | 17 | 19 | – | 17 | 16 | 3.6 | 29 | 1 |
| COc1ccc(CCNC(=O)c2cc(NCc3cc(O)ccc3O)ccc2O)cc1 | 21 | > 100 | 23 | 12 | 14 | 16 | 11 | 5.5 | 72 | 50 | 14 | 15.4 | 4.2 | 16 | 3.2 |
| O=C(NCc1ccccc1)c1ccc(NCc2cc(O)ccc2O)cc1 | 15 | > 100 | 10 | 20 | 16 | 12 | 34 | 6.8 | 9.7 | 18 | 12 | 8.8 | – | 9.7 | 2.7 |
| O=C(NCCCc1ccccc1)c1ccc(NCc2cc(O)ccc2O)cc1 | 13 | 33 | 6.4 | 16 | 0.4 | 5.8 | 3 | 3 | 3.2 | 35 | 7.9 | 5.3 | 5.7 | 3.4 | 0.83 |
| O=C(NCCc1ccc(Cl)cc1)c1cc(NCc2cc(O)ccc2O)ccc1O | 16 | 46 | 15 | 17 | 13 | 20 | 9 | 5.9 | 9.8 | 25 | 13 | 10 | 3.2 | 8.4 | 1.6 |
| O=C(NCCc1ccccc1)c1ccc(NCc2cc(O)ccc2O)cc1 | 14 | > 200 | 7.4 | 13 | 3 | 5.1 | 7 | 2.7 | 7.4 | 5 | 9.4 | 6.4 | 4.9 | 8.5 | 0.59 |
| O=C(NCCc1ccccc1)c1cccc(NCc2cc(O)ccc2O)c1 | 17 | 500 | 16 | 3.8 | 5 | 15 | 6 | 2.8 | 13 | > 100 | 13 | 12.1 | 6.9 | 15 | 4.4 |
| O=C(NCCc1ccc(Br)cc1)c1cc(NCc2cc(O)ccc2O)ccc1O | 16 | 35 | 7.6 | 18 | 7 | 10 | 6 | 4.2 | 6.3 | 45 | 8.6 | 7.6 | 4.2 | 15.8 | – |
| O=C(NC1CCc2ccccc2C1)c1cc(NCc2cc(O)ccc2O)ccc1O (stereo unspecified) | 17 | 4 | 16 | 17 | 10 | 9.2 | 6 | 7.9 | 18 | 8 | 14 | 11.2 | 5.3 | 2.7 | 1.4 |
| O=C(NCc1ccccc1)c1cc(NCc2cc(O)ccc2O)ccc1O | 16 | 8 | 17 | 23 | 17 | 30 | 17 | 21 | 12 | 25 | 15 | 15.5 | 3.2 | 21 | 3.2 |
| CCCCCCCCCCCCNC(=O)c1cc(NCc2cc(O)ccc2O)ccc1O | 11 | 35 | 2.1 | 3.8 | 1 | 3.2 | 3 | 1.9 | 2.6 | 50 | 3.2 | 2.7 | > 40 | 20 | 0.34 |

— ChEMBL document CHEMBL1134836, “Design, synthesis, and biological evaluation of a series of lavendustin A analogues that inhibit EGFR and Syk tyrosine kinases, as well as tubulin polymerization” (J Med Chem, 2001)
